According to ChEMBL document CHEMBL2046423, “NOSH-Aspirin: A Novel Nitric Oxide-Hydrogen Sulfide-Releasing Hybrid: A New Class of Anti-inflammatory Pharmaceuticals” (ACS Med Chem Lett, 2012):
pIC50: −log10 of the molar value. Calls of active or inactive are those of the source. The calls are words filed in the database; no cut-off is given here.

What was measured:
MDA-MB-231 = assay: Cytotoxicity against ER deficient human MDA-MB-231 cells after 24 hrs by MTT assay; type: functional, cell-based; details: MDA-MB-231, 24 h
Procedure, shortened: (§1)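 Human cancer cell lines were exposed to compound and cell viability was read at 24 h. IC50 values were calculated from the viability data. Mean ± SEM of at least four experiments, each run in triplicate.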

LNCaP = assay: Cytotoxicity against human LNCAP cells after 24 hrs by MTT assay; type: functional, cell-based; procedure, shortened: as §1
BXPC-3 = assay: Cytotoxicity against human BxPC3 cells expressing COX1 and COX2 after 24 hrs by MTT assay; type: functional, cell-based; details: BXPC-3, 24 h; procedure, shortened: as §1
HCT-15 = assay: Cytotoxicity against COX deficient human HCT15 cells after 24 hrs by MTT assay; type: functional, cell-based; details: HCT-15, 24 h; procedure, shortened: as §1
MCF7 = assay: Cytotoxicity against human MCF7 cells expressing ER after 24 hrs by MTT assay; type: functional, cell-based; details: MCF7, 24 h; procedure, shortened: as §1
Jurkat = assay: Cytotoxicity against human Jurkat cells expressing COX1 and COX2 after 24 hrs by MTT assay; type: functional, cell-based; procedure, shortened: as §1
MIA PaCa-2 = assay: Cytotoxicity against COX deficient human MIAPaCa2 cells after 24 hrs by MTT assay; type: functional, cell-based; details: MIA PaCa-2, 24 h; procedure, shortened: as §1
HT-29 [1] = assay: Ratio of aspirin IC50 to compound IC50 for human HT-29 cells expressing COX1 and COX2 after 24 hrs by MTT assay; type: functional; procedure, shortened: as §1
SW480 = assay: Cytotoxicity against human SW480 cells expressing COX1 after 24 hrs by MTT assay; type: functional, cell-based; details: SW480, 24 h; procedure, shortened: as §1
SK-BR-3 = assay: Cytotoxicity against ER deficient human SKBR3 cells after 24 hrs by MTT assay; type: functional, cell-based; details: SK-BR-3, 24 h; procedure, shortened: as §1
HT-29 [2] = assay: Cytotoxicity against human HT-29 cells expressing COX1 and COX2 after 24 hrs by MTT assay; type: functional, cell-based; details: HT-29, 24 h; procedure, shortened: as §1
A549 = assay: Cytotoxicity against human A549 cells after 24 hrs by MTT assay; type: functional, cell-based; details: A549, 24 h; procedure, shortened: as §1
Rattus norvegicus [3] = assay: Antiinflammatory activity in rat assessed as reduction of carrageenan-induced PGE2 level in paw exudates at 0.21 mmol/kg by […] (reference value: 82 +/- 2 pg/mg); type: functional
HT-29 [4] = assay: Cytotoxicity against human HT-29 cells expressing COX1 and COX2 assessed as lactate dehydrogenase release at IC50 after 2 to 8 hrs; type: functional
Procedure, shortened: (§2)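 HT-29 colon cancer cells were treated with several concentrations for 2, 4, 6, 8 or 24 h. Cytotoxicity was read as LDH release (%) relative to untreated controls.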

Rattus norvegicus [5] = species on record: Rattus norvegicus; assay: Antiinflammatory activity in rat assessed as reduction of carrageenan-induced paw volume measured after 6 hrs; type: functional, organism-based
Rattus norvegicus [6] = species on record: Rattus norvegicus; assay: Antiinflammatory activity in rat assessed as reduction of carrageenan-induced COX2 expression in paw exudates by Western blot analysis; type: functional, organism-based
Rattus norvegicus [7] = assay: Antiinflammatory activity in rat assessed as reduction of carrageenan-induced TNFalpha level in plasma at 0.21 mmol/kg by ELISA; type: functional
Rattus norvegicus [8] = assay: Antiinflammatory activity in rat assessed as reduction of carrageenan-induced COX1 expression in paw exudates at 0.21 to 0.52 mmol/kg by Western blot analysis; type: functional, organism-based
Rattus norvegicus [9] = assay: Antiinflammatory activity in rat assessed as reduction of carrageenan-induced paw volume at 0.21 mmol/kg after 1 hr; type: functional
Rattus norvegicus [10] = assay: Antiinflammatory activity in rat assessed as reduction of carrageenan-induced PGE2 level in paw exudates at 0.52 mmol/kg by […] (reference value: 82 +/- 2 pg/mg); type: functional
Rattus norvegicus [11] = assay: Antiinflammatory activity in rat assessed as reduction of carrageenan-induced paw volume at 0.21 mmol/kg after 3 hrs; type: functional
Rattus norvegicus [12] = assay: Antiinflammatory activity in rat assessed as reduction of carrageenan-induced paw volume at 0.52 mmol/kg after 1 to 2 hrs; type: functional
HT-29 [13] = assay: Cytotoxicity against human HT-29 cells expressing COX1 and COX2 assessed as lactate dehydrogenase release at IC50 to 4 times IC50; type: functional, cell-based; details: TDE = time-dependent effect; procedure, shortened: as §2
Rattus norvegicus [14] = assay: In vivo drug metabolism in carrageenan treated rat assessed as increase of nitric oxide release in plasma by Griess reaction; type: ADME, organism-based
Procedure, shortened: (§3)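 Blood was collected at the end of the carrageenan paw edema study from rats given vehicle, the reference or the test compound (0.21 or 0.52 mmol/kg). Plasma NOx and H2S were quantified. Mean ± SEM, four rats per group.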

HT-29 [15] = assay: Cytotoxicity against human HT-29 cells expressing COX1 and COX2 assessed as lactate dehydrogenase release at 4 times IC50 after 2 to 8 hrs; type: functional; procedure, shortened: as §2
Rattus norvegicus [16] = assay: Antiinflammatory activity in rat assessed as reduction of carrageenan-induced paw volume at 0.52 mmol/kg after 2 to 6 hrs; type: functional
Rattus norvegicus [17] = assay: Antiinflammatory activity in rat assessed as reduction of carrageenan-induced paw volume at 0.21 mmol/kg after 6 hrs; type: functional
Rattus norvegicus [18] = assay: Antiinflammatory activity in rat assessed as reduction of carrageenan-induced TNFalpha level in plasma at 0.52 mmol/kg by ELISA; type: functional
Rattus norvegicus [19] = assay: In vivo drug metabolism in carrageenan treated rat assessed as increase of H2S release in plasma by […]; type: ADME, organism-based; procedure, shortened: as §3
HT-29 [20] = assay: Cytotoxicity against human HT-29 cells expressing COX1 and COX2 assessed as lactate dehydrogenase release after 2 to 24 hrs; type: functional, cell-based; procedure, shortened: as §2
HT-29 [21] = assay: Cytotoxicity against human HT-29 cells expressing COX1 and COX2 assessed as lactate dehydrogenase release at 4 times IC50 after 24 hrs; type: functional; procedure, shortened: as §2
Rattus norvegicus [22] = assay: Antiinflammatory activity in rat assessed as increase of carrageenan-induced TNFalpha level in plasma at 0.56 mmol/kg by ELISA; type: functional
Rattus norvegicus [23] = assay: Antiinflammatory activity in rat assessed as reduction of carrageenan-induced paw volume at 0.56 mmol/kg after 1 to 3 hrs; type: functional
Rattus norvegicus [24] = assay: Antiinflammatory activity in rat assessed as reduction of carrageenan-induced paw volume at 0.56 mmol/kg after 6 hrs; type: functional
Rattus norvegicus [25] = assay: Antiinflammatory activity in rat assessed as reduction of carrageenan-induced paw volume at 0.56 mmol/kg after 1 hr; type: functional

SMILES	pIC50 (MDA-MB-231)	pIC50 (LNCaP)	pIC50 (BXPC-3)	pIC50 (HCT-15)	pIC50 (MCF7)	pIC50 (Jurkat)	pIC50 (MIA PaCa-2)	Ratio IC50 (HT-29 [1])	pIC50 (SW480)	pIC50 (SK-BR-3)	pIC50 (HT-29 [2])	pIC50 (A549)	Activity (Rattus norvegicus [3]) [pg/mg]	other results
NC(=S)c1ccc(OC(=O)c2ccccc2OC(=O)CCCO[N+](=O)[O-])cc1	5.22	5.37	5.26	5.23	5.24	5.15	5.32	>600	5.28	5.19	5.12	5.19		
O=C(CCCO[N+](=O)[O-])Oc1ccccc1C(=O)Oc1ccc(-c2cc(=S)ss2)cc1	7.00	7.06	7.24	7.30	6.55	7.00	7.33	100000	7.22	7.12	7.32	7.30	42	Activity (HT-29 [4]): 0.5%; Activity (Rattus norvegicus [5]): Dose-dependent effect; inhibition (Rattus norvegicus [6]): Dose-dependent effect; Activity (Rattus norvegicus [7]): 55 pg/mL; inhibition (Rattus norvegicus [8]): Active; Activity (Rattus norvegicus [9]): 0.5 mL; Activity (Rattus norvegicus [10]): 21 pg/mg; Activity (Rattus norvegicus [11]): 0.6 mL; Activity (Rattus norvegicus [12]): 0.45 mL; Activity (HT-29 [13]): tde; Drug metabolism (Rattus norvegicus [14]): Dose-dependent effect; Activity (HT-29 [15]): 1%; Activity (Rattus norvegicus [16]): 0.35 mL; Activity (Rattus norvegicus [17]): 0.4 mL; Activity (Rattus norvegicus [18]): 40 pg/mL; Drug metabolism (Rattus norvegicus [19]): Dose-dependent effect; Activity (HT-29 [20]): Dose-dependent effect; Activity (HT-29 [21]): <10%
O=C(CCCC[C@@H]1CCSS1)Oc1ccccc1C(=O)OCCCCO[N+](=O)[O-]	6.10	6.30	6.15	6.28	6.55	6.62	6.10	>16000	6.22	6.26	6.52	6.52		
O=C(CCC(=O)Oc1ccccc1C(=O)Oc1ccc(-c2cc(=S)ss2)cc1)OCCCCO[N+](=O)[O-]	7.07	7.00	7.00	7.05	7.15	7.05	6.99	>60000	7.01	7.06	7.10	6.92		
CC(=O)Oc1ccccc1C(=O)O [ASPIRIN]	< 2.30	< 2.30	< 2.30	< 2.30	< 2.30	< 2.30	< 2.30		< 2.30	< 2.30		< 2.30	12	Activity (Rattus norvegicus [22]): 200 pg/mL; Activity (Rattus norvegicus [23]): 0.35 mL; Activity (Rattus norvegicus [24]): 0.35 mL; Activity (Rattus norvegicus [25]): 0.4 mL
